As a reminder, the inhibition is the relative decrease from the control value, in per cent. As a reminder, the inhibition in vivo is the relative decrease from the control value, in per cent. As a reminder, the IC50 is the concentration needed to halve the response being measured. The term GI50 denotes the concentration that inhibits growth by half. The MIC is the lowest concentration that inhibits growth of the organism.

Converted amounts (≈) assume the structure as drawn.

Data set [1] deals with Plasmodium berghei. Kind of data set: Antimalarial activity against chloroquine-susceptible Plasmodium berghei ANKA assessed as inhibition of trophozoite extract-mediated mouse hemoglobin hydrolysis at 10 mM after 18 hrs by SDS-PAGE. The class given is functional. The method in brief:
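Trophozoite extract came from P. berghei-infected mouse blood at 30–50% parasitemia: RBCs percoll-purified (80–70%), saponin-lysed, then freeze–thawed three times. Substrate was native haemoglobin from uninfected mouse erythrocytes lysed in water. The mix held GSH and acetate buffer (0.2 M, pH 5.4). Compound was added in DMSO and incubated 37 °C, 18 h. Reactions were stopped with reduced sample buffer.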

Data set [2] in a line: Inhibition of beta-hematin formation assessed as inhibition of […] polymerization at […] after 48 hrs. In kind it is functional. The essentials:
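Hemin chloride (50 µL, 4 mM in DMSO) was mixed in triplicate with compound in DMSO; water or DMSO served as controls. Reaction was started with acetate buffer (0.2 M, pH 4.4) and run 37 °C for 48 h. The pellet was DMSO-washed twice, dissolved in 0.2 N NaOH, diluted 1:2 in 0.1 N NaOH, and read at 405 nm as % inhibition of FP polymerization.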

Data set [3] deals with Plasmodium berghei. Kind of data set: Antimalarial activity against chloroquine-susceptible Plasmodium berghei ANKA infected in Balb-C mouse assessed as inhibition parasitemia at 20 mg/kg, ip qd for 4 days […]. In kind it is functional. As to conditions: 96 h, route intraperitoneal. The essentials: (§1)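 Balb-C mice (18–23 g, n = 6) were infected iv in the caudal vein with 10⁶ P. berghei ANKA-infected RBCs. Dosing started 2 h post-infection: 20 mg/kg ip once daily for 4 days, DMSO stock diluted in Saline-Tween 20 (2%). Chloroquine 25 mg/kg served as positive control; untreated mice were controls. Parasitemia was read on day 4 from Giemsa smears, and survival days were recorded.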

The test system of data set [4] is Plasmodium berghei. Kind of data set: Antimalarial activity against chloroquine-susceptible Plasmodium berghei ANKA infected in Balb-C mouse. In kind it is functional, organism-based. The method in brief:
as §1

The test system of the next data set is NCI-H460. Kind of data set: Cytotoxicity against human H460 cells assessed as growth inhibition after 48 hrs by sulforhodamine B assay. As to conditions: NCI-H460, 48 h. The class given is functional. The essentials:
(§2)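 Cells were exposed to serial compound dilutions in 96-well plates for 48 h at 37 °C alongside solvent controls. Growth was read colorimetrically by sulforhodamine B. GI50 is the concentration giving a 50% reduction in absorbance versus solvent-treated controls, derived by linear regression.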
On the technique in general: In SRB staining, fixed cells bind dye roughly in proportion to their protein.

In data set [5] the test system is Mycobacterium tuberculosis. Kind of data set: Antimycobacterial activity against Mycobacterium tuberculosis H37Rv after 5 days by tetrazolium microplate assay. The class given is functional. Particulars: 120 h. The method in brief:
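Tetrazolium microplate assay run in 7H9GC broth. DMSO stocks (4 mg/mL) were diluted to final 0.4–25 µg/mL. Isoniazid (0.125–32 µg/mL) and rifampin (0.063–16 µg/mL) were positive controls; inoculum-only and DMSO controls were included. Plates were incubated 5 days at 37 °C, then an MTT-Tween 80 mix was added and incubation continued 24 h at 37 °C. Run in triplicate. MIC = lowest concentration preventing the yellow-to-purple colour change.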

Data set [6] can be described thus: Cytotoxicity against mouse 3T3 cells assessed as growth inhibition after 48 hrs by sulforhodamine B assay. The class given is cell-based. Particulars: NIH3T3 cells. The essentials:
as §2

Data set [7] in a line: Cytotoxicity against african green monkey Vero cells assessed as growth inhibition after 48 hrs by sulforhodamine B assay. In kind it is cell-based. As to conditions: chlorocebus sabaeus. The method in brief: as §2
For a further data set, the system named is DU-145. Kind of data set: Cytotoxicity against human DU145 cells assessed as growth inhibition after 48 hrs by sulforhodamine B assay. In kind it is functional. As to conditions: DU-145, 48 h. The essentials:
as §2

The next data set has as its system MCF7. Kind of data set: Cytotoxicity against human MCF7 cells assessed as growth inhibition after 48 hrs by sulforhodamine B assay. The class given is functional. Particulars: MCF7, 48 h. The method in brief:
as §2

Another data set has as its system M14. Kind of data set: Cytotoxicity against human M14 cells assessed as growth inhibition after 48 hrs by sulforhodamine B assay. As to conditions: M14, 48 h. The class given is functional. The essentials: as §2
The next data set has as its system HT-29. Kind of data set: Cytotoxicity against human HT-29 cells assessed as growth inhibition after 48 hrs by sulforhodamine B assay. The class given is functional. As to conditions: HT-29, 48 h. The essentials: as §2
Another data set deals with K562. Kind of data set: Cytotoxicity against human K562 cells assessed as growth inhibition after 48 hrs by sulforhodamine B assay. As to conditions: K562, 48 h. In kind it is functional. The method in brief: as §2
The test system of data set [8] is Plasmodium berghei. Kind of data set: Antimalarial activity against chloroquine-susceptible Plasmodium berghei ANKA infected in Balb-C mouse assessed as mouse survival days at 20 mg/kg, ip qd for 4 days […] relative to untreated control. Particulars: route intraperitoneal. In kind it is functional.

Regarding `O=CNNC(=O)c1ccc2[nH]c(-c3ccc([N+](=O)[O-])o3)nc2c1`, the inhibition at 10000 µM in the data set with Plasmodium berghei [1] worked out at 24.2%. Also, the inhibition in data set [2] turned out to be 94%. In addition, the inhibition in vivo at 20 mg/kg in the data set with Plasmodium berghei [3] was 25.8%. This compound also displayed a half-maximal inhibitory concentration (IC50) with Plasmodium berghei [4] of 8.63 µM. Besides, the GI50 with NCI-H460 came out at 31.2 µg/mL (≈ 99.1 µM); in the data set on DU-145 it was 15.6 µg/mL (≈ 49.6 µM); with MCF7, 62.5 µg/mL (≈ 198 µM); in the data set on M14 it was 31.2 µg/mL (≈ 99.1 µM); in the data set on HT-29 it was 62.5 µg/mL (≈ 198 µM); with K562, 31.2 µg/mL (≈ 99.1 µM). This compound also registered a minimum inhibitory concentration (MIC) in data set [5] greater than 25 µg/mL. Further, the 50% growth inhibitory concentration (GI50) at 48 h in data set [6] and in data set [7] was 62.5 µg/mL (≈ 198 µM) throughout. Moreover, the Survival in the data set on Plasmodium berghei [8] came to 8.2 days.
For `COc1cccc(C(=O)NNC(=O)c2ccc3[nH]c(-c4ccc([N+](=O)[O-])o4)nc3c2)c1`, the inhibition at 10000 µM in the data set on Plasmodium berghei [1] was 2.82%. Moreover, the inhibition in data set [2] worked out at 72.4%. In addition, in the data set on Plasmodium berghei [3], the inhibition in vivo at 20 mg/kg was found to be 5.98%. Further, inhibition in the data set on Plasmodium berghei [4] was half-maximal at 13.1 µM (IC50). For the same compound, the GI50 amounted to 62.5 µg/mL (≈ 148 µM) in the data set on NCI-H460; 15.6 µg/mL (≈ 37.1 µM) with DU-145; 15.6 µg/mL (≈ 37.1 µM) with MCF7; 7.81 µg/mL (≈ 18.5 µM) with M14; 31.2 µg/mL (≈ 74.2 µM) in the data set with HT-29; 15.6 µg/mL (≈ 37.1 µM) in the data set on K562. Moreover, 25 µg/mL (≈ 59.3 µM) was the least that counted as inhibitory in data set [5] (MIC). For the same compound, the figures for the GI50 at 48 h in data set [6] and in data set [7] were 15.6 µg/mL (≈ 37.1 µM) and 31.2 µg/mL (≈ 74.2 µM), respectively. Moreover, the Survival with Plasmodium berghei [8] stood at 11.8 days.
For `O=C(O)c1ccc2[nH]c(-c3ccc([N+](=O)[O-])o3)nc2c1`, the inhibition at 10000 µM in the data set on Plasmodium berghei [1] came out at 0%. The inhibition in [2] stood at 95.4%. For the same compound, the inhibition in vivo at 20 mg/kg with Plasmodium berghei [3] is 4.02%. In addition, the IC50 in the data set on Plasmodium berghei [4] is 8.43 µM. The concentration for 50% growth inhibition (GI50) in the data set with NCI-H460 was 125 µg/mL (≈ 458 µM); with DU-145, 125 µg/mL (≈ 458 µM); with MCF7 it was greater than 250 µg/mL; in the data set with M14, 250 µg/mL (≈ 915 µM); in the data set on HT-29 it was 250 µg/mL (≈ 915 µM); with K562, 250 µg/mL (≈ 915 µM). The compound further displayed an MIC in [5] greater than 25 µg/mL. The 50% growth inhibitory concentration (GI50) at 48 h is 62.5 µg/mL (≈ 229 µM) in [6] and greater than 250 µg/mL in [7]. Further, the Survival with Plasmodium berghei [8] is 17 days.
Regarding `COc1cccc(C(=O)NNC(=O)c2ccc3[nH]c(-c4ccc([N+](=O)[O-])s4)nc3c2)c1`, the inhibition at 10000 µM in the data set with Plasmodium berghei [1] worked out at 13.4%. Moreover, the inhibition in data set [2] is 61.6%. For the same compound, the inhibition in vivo at 20 mg/kg in the data set on Plasmodium berghei [3] came out at 24.8%. In the data set on Plasmodium berghei [4], this compound displayed an IC50 of 24.5 µM. The GI50 in the data set on NCI-H460 turned out to be 62.5 µg/mL (≈ 143 µM); in the data set on DU-145 it was 62.5 µg/mL (≈ 143 µM); in the data set with MCF7, 15.6 µg/mL (≈ 35.7 µM); in the data set on M14, 15.6 µg/mL (≈ 35.7 µM); in the data set on HT-29, 31.2 µg/mL (≈ 71.4 µM); in the data set on K562, 15.6 µg/mL (≈ 35.7 µM). The MIC in data set [5] is greater than 25 µg/mL. Besides, the figures for the GI50 at 48 h in data set [6] and in data set [7] were 15.6 µg/mL (≈ 35.7 µM) and greater than 250 µg/mL, respectively. Further, the Survival in the data set on Plasmodium berghei [8] turned out to be 10.6 days.

Values taken from ChEMBL document CHEMBL1681759, “Synthesis and biological evaluation of benzimidazole-5-carbohydrazide derivatives as antimalarial, cytotoxic and antitubercular agents” (Bioorg Med Chem, 2011).
